Test results taken from ChEMBL document CHEMBL5058577, “EUbOPEN Chemogenomics Library 2 (Multiplex)” (2022).

Tested on: U2OS
Assay: Multiplex assay against U2OS
Assay type: toxicity, cell-based
Conditions: human
In short: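 At seeding, live cells were stained with Hoechst33342, BioTracker Green Microtubule Cytoskeleton Dye, MitoTracker Red and Annexin V Alexa Fluor 680. After compound addition they were imaged on a CQ1 microscope at 37°C and 5% CO2, and CellPathfinder machine-learning gating sorted them into Hoechst high-intensity objects or normal cells, with normal cells further split into healthy, pyknosed or fragmented nuclei and pyknosed cells into mitotic or apoptotic. Tubulin, mitochondrial-mass and membrane-permeability phenotypes are given as per cents of cells with healthy nuclei.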

[1] = 12 h, 1 µM, compound concentration 1 uM, replicate 1
[2] = 12 h, 1 µM, compound concentration 1 uM, replicate 2
[3] = 12 h, 10 µM, compound concentration 10 uM, replicate 1
[4] = 12 h, 10 µM, compound concentration 10 uM, replicate 2
[5] = 24 h, 1 µM, compound concentration 1 uM, replicate 1
[6] = 24 h, 1 µM, compound concentration 1 uM, replicate 2
[7] = 24 h, 10 µM, compound concentration 10 uM, replicate 1
[8] = 24 h, 10 µM, compound concentration 10 uM, replicate 2
[9] = 48 h, 1 µM, compound concentration 1 uM, replicate 1
[10] = 48 h, 1 µM, compound concentration 1 uM, replicate 2
[11] = 48 h, 10 µM, compound concentration 10 uM, replicate 1
[12] = 48 h, 10 µM, compound concentration 10 uM, replicate 2

Question: Which “Population Apoptotic (%)” value [1] does the source give for `Cc1cc(=O)n(C)c2cc(N3C(=O)CC[C@H](NS(=O)(=O)CC(C)C)[C@H]3c3ccc(Cl)cc3)ccc12` here?
Answer: The value was 87%.

Question: What about the “Population Fragmented Nuclei (%)” value [1] of the same compound?
Answer: Its value is 24%.

Question: What about the “Population Healthy Nuclei (%)” value [1] of the same compound?
Answer: The value was 66%.

Question: And the “Population Hoechst High Intensity Objects (%)” value [1]?
Answer: Its value is 3%.

Question: What about the “Population Membrane Permeable-Phenotype (%)” value [1] of the same compound?
Answer: Its value is 3%.

Question: What about the “Population Mitochondria Different-Phenotype (%)” value [1] of the same compound?
Answer: The value was 1%.

Question: And the “Population Mitotic Cells (%)” value [1]?
Answer: Its value is 12%.

Question: What about the “Population Normal (%)” value [1] of the same compound?
Answer: Its value is 96%.

Question: What about the “Population Pyknosed Nuclei (%)” value [1] of the same compound?
Answer: The value was 9%.

Question: What about the “Population Tubulin-Different-Phenotype (%)” value [1] of the same compound?
Answer: Its value is 1%.

Question: And the “Total Cell Count” value [1]?
Answer: The value was 263.

Question: And the “Population Apoptotic (%)” value [2]?
Answer: Its value is 63%.

Question: What about the “Population Fragmented Nuclei (%)” value [2] of the same compound?
Answer: The value was 21%.

Question: And the “Population Healthy Nuclei (%)” value [2]?
Answer: Its value is 68%.

Question: What about the “Population Hoechst High Intensity Objects (%)” value [2] of the same compound?
Answer: Its value is 1%.

Question: And the “Population Membrane Permeable-Phenotype (%)” value [2]?
Answer: The value was 2%.

Question: And the “Population Mitochondria Different-Phenotype (%)” value [2]?
Answer: The value was 2%.

Question: And the “Population Mitotic Cells (%)” value [2]?
Answer: The value was 36%.

Question: What about the “Population Normal (%)” value [2] of the same compound?
Answer: The value was 98%.

Question: What about the “Population Pyknosed Nuclei (%)” value [2] of the same compound?
Answer: Its value is 10%.

Question: And the “Total Cell Count” value [2]?
Answer: Its value is 110.

Question: And the “Population Apoptotic (%)” value [3]?
Answer: The value was 57%.

Question: And the “Population Fragmented Nuclei (%)” value [3]?
Answer: The value was 21%.

Question: What about the “Population Healthy Nuclei (%)” value [3] of the same compound?
Answer: Its value is 55%.

Question: What about the “Population Hoechst High Intensity Objects (%)” value [3] of the same compound?
Answer: The value was 5%.

Question: What about the “Population Membrane Permeable-Phenotype (%)” value [3] of the same compound?
Answer: The value was 63%.

Question: What about the “Population Mitochondria Different-Phenotype (%)” value [3] of the same compound?
Answer: The value was 44%.

Question: What about the “Population Mitotic Cells (%)” value [3] of the same compound?
Answer: The value was 42%.

Question: What about the “Population Normal (%)” value [3] of the same compound?
Answer: The value was 94%.

Question: And the “Population Pyknosed Nuclei (%)” value [3]?
Answer: Its value is 23%.

Question: What about the “Population Tubulin-Different-Phenotype (%)” value [3] of the same compound?
Answer: The value was 65%.

Question: And the “Total Cell Count” value [3]?
Answer: The value was 240.

Question: And the “Population Fragmented Nuclei (%)” value [4]?
Answer: Its value is 16%.

Question: What about the “Population Healthy Nuclei (%)” value [4] of the same compound?
Answer: Its value is 60%.

Question: What about the “Population Hoechst High Intensity Objects (%)” value [4] of the same compound?
Answer: The value was 3%.

Question: And the “Population Membrane Permeable-Phenotype (%)” value [4]?
Answer: Its value is 35%.

Question: What about the “Population Mitochondria Different-Phenotype (%)” value [4] of the same compound?
Answer: The value was 68%.

Question: What about the “Population Normal (%)” value [4] of the same compound?
Answer: Its value is 96%.

Question: What about the “Population Tubulin-Different-Phenotype (%)” value [4] of the same compound?
Answer: Its value is 60%.

Question: And the “Total Cell Count” value [4]?
Answer: Its value is 83.

Question: And the “Population Apoptotic (%)” value [5]?
Answer: Its value is 74%.

Question: What about the “Population Fragmented Nuclei (%)” value [5] of the same compound?
Answer: The value was 20%.

Question: What about the “Population Healthy Nuclei (%)” value [5] of the same compound?
Answer: The value was 68%.

Question: And the “Population Hoechst High Intensity Objects (%)” value [5]?
Answer: Its value is 3%.

Question: And the “Population Membrane Permeable-Phenotype (%)” value [5]?
Answer: Its value is 6%.

Question: What about the “Population Mitochondria Different-Phenotype (%)” value [5] of the same compound?
Answer: Its value is 3%.

Question: And the “Population Mitotic Cells (%)” value [5]?
Answer: The value was 25%.

Question: And the “Population Normal (%)” value [5]?
Answer: The value was 96%.

Question: And the “Population Pyknosed Nuclei (%)” value [5]?
Answer: The value was 11%.

Question: And the “Population Tubulin-Different-Phenotype (%)” value [5]?
Answer: Its value is 4%.

Question: And the “Total Cell Count” value [5]?
Answer: The value was 322.

Question: What about the “Population Apoptotic (%)” value [6] of the same compound?
Answer: Its value is 82%.

Question: And the “Population Fragmented Nuclei (%)” value [6]?
Answer: Its value is 18%.

Question: And the “Population Healthy Nuclei (%)” value [6]?
Answer: The value was 69%.

Question: And the “Population Hoechst High Intensity Objects (%)” value [6]?
Answer: The value was 1%.

Question: What about the “Population Membrane Permeable-Phenotype (%)” value [6] of the same compound?
Answer: Its value is 9%.

Question: And the “Population Mitochondria Different-Phenotype (%)” value [6]?
Answer: Its value is 2%.

Question: What about the “Population Mitotic Cells (%)” value [6] of the same compound?
Answer: Its value is 17%.

Question: What about the “Population Normal (%)” value [6] of the same compound?
Answer: The value was 98%.

Question: What about the “Population Tubulin-Different-Phenotype (%)” value [6] of the same compound?
Answer: The value was 6%.

Question: And the “Total Cell Count” value [6]?
Answer: The value was 146.

Question: What about the “Population Apoptotic (%)” value [7] of the same compound?
Answer: Its value is 71%.

Question: What about the “Population Fragmented Nuclei (%)” value [7] of the same compound?
Answer: Its value is 20%.

Question: And the “Population Healthy Nuclei (%)” value [7]?
Answer: Its value is 56%.

Question: And the “Population Hoechst High Intensity Objects (%)” value [7]?
Answer: The value was 5%.

Question: What about the “Population Membrane Permeable-Phenotype (%)” value [7] of the same compound?
Answer: The value was 25%.

Question: What about the “Population Mitochondria Different-Phenotype (%)” value [7] of the same compound?
Answer: The value was 40%.

Question: And the “Population Mitotic Cells (%)” value [7]?
Answer: The value was 28%.

Question: What about the “Population Normal (%)” value [7] of the same compound?
Answer: Its value is 94%.

Question: And the “Population Pyknosed Nuclei (%)” value [7]?
Answer: The value was 23%.

Question: What about the “Population Tubulin-Different-Phenotype (%)” value [7] of the same compound?
Answer: The value was 28%.

Question: And the “Total Cell Count” value [7]?
Answer: The value was 262.

Question: And the “Population Apoptotic (%)” value [8]?
Answer: The value was 81%.

Question: And the “Population Fragmented Nuclei (%)” value [8]?
Answer: Its value is 26%.

Question: What about the “Population Healthy Nuclei (%)” value [8] of the same compound?
Answer: The value was 62%.

Question: What about the “Population Hoechst High Intensity Objects (%)” value [8] of the same compound?
Answer: Its value is 2%.

Question: And the “Population Membrane Permeable-Phenotype (%)” value [8]?
Answer: The value was 36%.

Question: And the “Population Mitochondria Different-Phenotype (%)” value [8]?
Answer: The value was 59%.

Question: What about the “Population Mitotic Cells (%)” value [8] of the same compound?
Answer: Its value is 18%.

Question: What about the “Population Normal (%)” value [8] of the same compound?
Answer: Its value is 97%.

Question: And the “Population Pyknosed Nuclei (%)” value [8]?
Answer: Its value is 10%.

Question: What about the “Population Tubulin-Different-Phenotype (%)” value [8] of the same compound?
Answer: Its value is 50%.

Question: And the “Total Cell Count” value [8]?
Answer: Its value is 108.

Question: And the “Population Apoptotic (%)” value [9]?
Answer: Its value is 77%.

Question: And the “Population Fragmented Nuclei (%)” value [9]?
Answer: The value was 14%.

Question: And the “Population Healthy Nuclei (%)” value [9]?
Answer: Its value is 73%.

Question: What about the “Population Hoechst High Intensity Objects (%)” value [9] of the same compound?
Answer: Its value is 1%.

Question: And the “Population Membrane Permeable-Phenotype (%)” value [9]?
Answer: Its value is 4%.

Question: What about the “Population Mitochondria Different-Phenotype (%)” value [9] of the same compound?
Answer: Its value is 3%.

Question: And the “Population Mitotic Cells (%)” value [9]?
Answer: Its value is 22%.

Question: What about the “Population Normal (%)” value [9] of the same compound?
Answer: The value was 98%.

Question: And the “Population Pyknosed Nuclei (%)” value [9]?
Answer: The value was 11%.

Question: What about the “Population Tubulin-Different-Phenotype (%)” value [9] of the same compound?
Answer: The value was 2%.

Question: And the “Total Cell Count” value [9]?
Answer: The value was 508.

Question: What about the “Population Apoptotic (%)” value [10] of the same compound?
Answer: Its value is 95%.

Question: And the “Population Fragmented Nuclei (%)” value [10]?
Answer: Its value is 15%.

Question: And the “Population Membrane Permeable-Phenotype (%)” value [10]?
Answer: Its value is 6%.

Question: And the “Population Mitochondria Different-Phenotype (%)” value [10]?
Answer: Its value is 5%.

Question: What about the “Population Mitotic Cells (%)” value [10] of the same compound?
Answer: Its value is 5%.

Question: What about the “Population Pyknosed Nuclei (%)” value [10] of the same compound?
Answer: The value was 10%.

Question: What about the “Population Tubulin-Different-Phenotype (%)” value [10] of the same compound?
Answer: Its value is 4%.

Question: And the “Total Cell Count” value [10]?
Answer: The value was 199.

Question: What about the “Population Apoptotic (%)” value [11] of the same compound?
Answer: Its value is 84%.

Question: What about the “Population Fragmented Nuclei (%)” value [11] of the same compound?
Answer: Its value is 25%.

Question: And the “Population Healthy Nuclei (%)” value [11]?
Answer: Its value is 51%.

Question: And the “Population Hoechst High Intensity Objects (%)” value [11]?
Answer: The value was 6%.

Question: And the “Population Membrane Permeable-Phenotype (%)” value [11]?
Answer: The value was 15%.

Question: What about the “Population Mitochondria Different-Phenotype (%)” value [11] of the same compound?
Answer: Its value is 15%.

Question: And the “Population Mitotic Cells (%)” value [11]?
Answer: Its value is 15%.

Question: What about the “Population Normal (%)” value [11] of the same compound?
Answer: Its value is 93%.

Question: What about the “Population Pyknosed Nuclei (%)” value [11] of the same compound?
Answer: The value was 22%.

Question: What about the “Population Tubulin-Different-Phenotype (%)” value [11] of the same compound?
Answer: Its value is 10%.

Question: And the “Total Cell Count” value [11]?
Answer: Its value is 331.

Question: And the “Population Apoptotic (%)” value [12]?
Answer: Its value is 71%.

Question: What about the “Population Fragmented Nuclei (%)” value [12] of the same compound?
Answer: The value was 21%.

Question: And the “Population Healthy Nuclei (%)” value [12]?
Answer: The value was 60%.

Question: What about the “Population Hoechst High Intensity Objects (%)” value [12] of the same compound?
Answer: Its value is 5%.

Question: And the “Population Membrane Permeable-Phenotype (%)” value [12]?
Answer: Its value is 30%.

Question: What about the “Population Mitochondria Different-Phenotype (%)” value [12] of the same compound?
Answer: Its value is 35%.

Question: And the “Population Mitotic Cells (%)” value [12]?
Answer: The value was 28%.

Question: And the “Population Normal (%)” value [12]?
Answer: Its value is 94%.

Question: What about the “Population Pyknosed Nuclei (%)” value [12] of the same compound?
Answer: The value was 18%.

Question: What about the “Population Tubulin-Different-Phenotype (%)” value [12] of the same compound?
Answer: Its value is 23%.

Question: What about the “Total Cell Count” value [12] of the same compound?
Answer: The value was 120.
